Assays:
[1] = Macroscopic pKa value at 27 C, ionic strength 0.1 M; assay type: physicochemical
[2] = Macroscopic pKa value at 25 C, ionic strength 1 M; assay type: physicochemical
Outline: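 13C and 1H NMR titration in D2O, following chemical shifts against pD at 25 °C, ionic strength 1 M, with a 22 mM solution for the shift data. Carbons of the polyamine chain were assigned from shift data and total ionization shifts. Proton shifts were too small for quantitative analysis, so 1H titration curves were used only qualitatively.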

[3] = Macroscopic pKa value at 25 C, ionic strength 0.1 M; assay type: physicochemical

NCCCNCCCNCCCN [THERMINE] showed a pKa ([1]; read-out: pK1) of 7.36, a pKa ([1]; read-out: pK2) of 8.81 and a pKa ([1]; read-out: pK3) of 10.1. The pKa ([1]; read-out: pK4) was 10.8.
For NCCCCNCCCN [SPERMIDINE], the pKa ([2]; read-out: pK1) was 8.93, the pKa ([2]; read-out: pK2) was 10.3 and the pKa ([2]; read-out: pK3) was 10.9. It also gave a pKa ([3]; read-out: pK1) of 8.15, a pKa ([3]; read-out: pK2) of 9.74 and a pKa ([3]; read-out: pK3) of 10.2.
For NCCCNCCCCNCCCN [SPERMINE], the pKa (physchem) was 10.6, the pKa ([2]; read-out: pK1) was 8.69 and the pKa ([2]; read-out: pK2) was 9.31. For the same molecule, the pKa ([2]; read-out: pK3) was 10.7, the pKa ([2]; read-out: pK4) was 10.8 and the pKa ([3]; read-out: pK1) was 7.91. For the same molecule, the pKa ([3]; read-out: pK2) was 8.68 and the pKa ([3]; read-out: pK3) was 10.2.
Molecule NCCCCNCCCNCCCN has a pKa ([1]; read-out: pK1) of 7.59, a pKa ([1]; read-out: pK2) of 9.24 and a pKa ([1]; read-out: pK3) of 10.5. For the same molecule, the pKa ([1]; read-out: pK4) was 11.1.
With CCCC(=O)NC(Cc1ccc(O)cc1)C(=O)NCCCNCCCCNCCCN (stereo unspecified) the pKa ([2]; read-out: pK1) was 8.5, the pKa ([2]; read-out: pK2) was 9.5 and the pKa ([2]; read-out: pK3) was 10.4. The pKa ([2]; read-out: pK4) was 11.4.

— ChEMBL document CHEMBL1129664, “Neuroactive polyamine wasp toxins: nuclear magnetic resonance spectroscopic analysis of the protolytic properties of philanthotoxin-343” (J Med Chem, 1996)
